Source: ChEMBL document CHEMBL1146365, “Synthesis and biological evaluation of new N-(2-hydroxy-4(or 5)-nitro/aminophenyl)benzamides and phenylacetamides as antimicrobial agents” (2007)
Values after ≈ are worked out from the molar mass of the structure shown.

Assays:
Bacillus subtilis [1] = experiment: Antibacterial activity against drug-resistant Bacillus subtilis assessed after 24 hrs by serial dilution method
Klebsiella pneumoniae [2] = experiment: Antibacterial activity against Klebsiella pneumoniae RSHM 574 assessed after 24 hrs by serial dilution method
Staphylococcus aureus [3] = experiment: Antibacterial activity against drug-resistant Staphylococcus aureus assessed after 24 hrs by serial dilution method
Bacillus subtilis [4] = experiment: Antibacterial activity against Bacillus subtilis ATCC 6633 assessed after 24 hrs by serial dilution method; assay type: functional; conditions: ATCC 6633, 24 h
How it was run: (§1)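 Strains were subcultured twice on MHA at 37 °C overnight. Inoculum was diluted from McFarland 0.5 to 10^5 cfu/ml, giving 10^4 cfu/ml in wells. Solvent, medium and organism-only controls were included. Incubated 37 °C, humid chamber, 24 h, in triplicate. MIC = lowest concentration with no macroscopic growth.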

Candida albicans [5] = experiment: Antifungal activity against Candida albicans ATCC 10231 assessed after 48 hrs by serial dilution method; assay type: functional; conditions: ATCC 10231, 48 h
How it was run: (§2)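 Broth microdilution per CLSI M27-A in RPMI-1640 with L-glutamine, MOPS-buffered pH 7, with 2-fold compound dilutions. Yeasts were subcultured twice on SDA at 35 °C for 24–48 h. Inoculum was diluted from McFarland 0.5 to 10^4 cfu/ml, giving 10^3 cfu/ml in wells. Incubated 35 °C, humid chamber, 48 h, in triplicate. MIC = lowest concentration with no macroscopic growth.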

Escherichia coli [6] = experiment: Antibacterial activity against Escherichia coli isolate assessed after 24 hrs by serial dilution method; assay type: functional
How it was run: as §1

Candida albicans [7] = experiment: Antifungal activity against Candida albicans isolate assessed after 48 hrs by serial dilution method; assay type: functional
How it was run: as §2

Pseudomonas aeruginosa [8] = experiment: Antibacterial activity against Pseudomonas aeruginosa ATCC […] assessed after 24 hrs by serial dilution method
Escherichia coli [9] = experiment: Antibacterial activity against Escherichia coli ATCC assessed after 24 hrs by serial dilution method
Pseudomonas aeruginosa [10] = experiment: Antibacterial activity against Pseudomonas aeruginosa isolate assessed after 24 hrs by serial dilution method; assay type: functional
How it was run: as §1

Klebsiella pneumoniae [11] = experiment: Antibacterial activity against Klebsiella pneumoniae isolate assessed after 24 hrs by serial dilution method; assay type: functional
How it was run: as §1

Staphylococcus aureus [12] = experiment: Antibacterial activity against Staphylococcus aureus ATCC 25923 assessed after 24 hrs by serial dilution method; assay type: functional; conditions: ATCC 25923, 24 h
How it was run: as §1

Compound	MIC (Bacillus subtilis [1]) [µg/mL]	MIC (Klebsiella pneumoniae [2]) [µg/mL]	MIC (Staphylococcus aureus [3]) [µg/mL]	MIC (Bacillus subtilis [4]) [µg/mL]	MIC (Candida albicans [5]) [µg/mL]	MIC (Escherichia coli [6]) [µg/mL]	MIC (Candida albicans [7]) [µg/mL]	MIC (Pseudomonas aeruginosa [8]) [µg/mL]	MIC (Escherichia coli [9]) [µg/mL]	MIC (Pseudomonas aeruginosa [10]) [µg/mL]	MIC (Klebsiella pneumoniae [11]) [µg/mL]	MIC (Staphylococcus aureus [12]) [µg/mL]
CCc1ccc(C(=O)Nc2ccc([N+](=O)[O-])cc2O)cc1	15.6 (≈ 54.5 µM)	500 (≈ 1750 µM)	125 (≈ 437 µM)	250 (≈ 873 µM)	125 (≈ 437 µM)	125 (≈ 437 µM)	125 (≈ 437 µM)	250 (≈ 873 µM)	125 (≈ 437 µM)	250 (≈ 873 µM)	125 (≈ 437 µM)	62.5 (≈ 218 µM)
CCc1ccc(C(=O)Nc2cc([N+](=O)[O-])ccc2O)cc1	31.2 (≈ 109 µM)	250 (≈ 873 µM)	7.8 (≈ 27.2 µM)	3.9 (≈ 13.6 µM)	125 (≈ 437 µM)	250 (≈ 873 µM)	62.5 (≈ 218 µM)	62.5 (≈ 218 µM)	125 (≈ 437 µM)	250 (≈ 873 µM)	125 (≈ 437 µM)	7.8 (≈ 27.2 µM)
Nc1ccc(NC(=O)c2ccc(F)cc2)c(O)c1	125 (≈ 508 µM)	125 (≈ 508 µM)	15.6 (≈ 63.4 µM)	125 (≈ 508 µM)	125 (≈ 508 µM)	250 (≈ 1020 µM)	125 (≈ 508 µM)	125 (≈ 508 µM)	250 (≈ 1020 µM)	250 (≈ 1020 µM)	250 (≈ 1020 µM)	62.5 (≈ 254 µM)
OC(Cn1cncn1)(Cn1cncn1)c1ccc(F)cc1F [FLUCONAZOLE]	–	–	–	–	4 (≈ 13.1 µM)	–	512 (≈ 1670 µM)	–	–	–	–	–
O=C(Nc1cc([N+](=O)[O-])ccc1O)c1ccccc1	62.5 (≈ 242 µM)	125 (≈ 484 µM)	15.6 (≈ 60.4 µM)	7.8 (≈ 30.2 µM)	125 (≈ 484 µM)	250 (≈ 968 µM)	250 (≈ 968 µM)	125 (≈ 484 µM)	125 (≈ 484 µM)	250 (≈ 968 µM)	250 (≈ 968 µM)	31.2 (≈ 121 µM)
O=C(Nc1ccc([N+](=O)[O-])cc1O)c1ccc(Br)cc1	1.95 (≈ 5.78 µM)	125 (≈ 371 µM)	500 (≈ 1480 µM)	3.9 (≈ 11.6 µM)	250 (≈ 742 µM)	250 (≈ 742 µM)	125 (≈ 371 µM)	250 (≈ 742 µM)	62.5 (≈ 185 µM)	250 (≈ 742 µM)	125 (≈ 371 µM)	7.8 (≈ 23.1 µM)
Cc1ccc(CC(=O)Nc2ccc([N+](=O)[O-])cc2O)cc1	250 (≈ 873 µM)	125 (≈ 437 µM)	500 (≈ 1750 µM)	125 (≈ 437 µM)	62.5 (≈ 218 µM)	250 (≈ 873 µM)	250 (≈ 873 µM)	250 (≈ 873 µM)	125 (≈ 437 µM)	250 (≈ 873 µM)	250 (≈ 873 µM)	250 (≈ 873 µM)
Nc1ccc(NC(=O)Cc2ccc(Cl)cc2)c(O)c1	62.5 (≈ 226 µM)	125 (≈ 452 µM)	31.2 (≈ 113 µM)	250 (≈ 903 µM)	125 (≈ 452 µM)	125 (≈ 452 µM)	125 (≈ 452 µM)	125 (≈ 452 µM)	125 (≈ 452 µM)	125 (≈ 452 µM)	250 (≈ 903 µM)	62.5 (≈ 226 µM)
C[C@@H]1[C@H](O)[C@@H](C)/C=C/C=C/C=C/C=C/C=C/C=C/C=C/[C@H](O[C@@H]2O[C@H](C)[C@@H](O)[C@H](N)[C@@H]2O)C[C@@H]2O[C@](O)(C[C@@H](O)C[C@@H](O)[C@H](O)CC[C@@H](O)C[C@@H](O)CC(=O)O[C@H]1C)C[C@H](O)[C@H]2C(=O)O [AMPHOTERICIN B]	–	–	–	–	–	–	128 (≈ 139 µM)	–	–	–	–	–
CO[C@H]1/C=C/O[C@@]2(C)Oc3c(C)c(O)c4c(O)c(c(/C=N/N5CCN(C)CC5)c(O)c4c3C2=O)NC(=O)/C(C)=C\C=C\[C@H](C)[C@H](O)[C@@H](C)[C@@H](O)[C@@H](C)[C@H](OC(C)=O)[C@@H]1C [RIFAMPIN]	256 (≈ 311 µM)	16 (≈ 19.4 µM)	512 (≈ 622 µM)	–	–	62.5 (≈ 75.9 µM)	–	32 (≈ 38.9 µM)	> 4100	32 (≈ 38.9 µM)	256 (≈ 311 µM)	> 4100
Cc1ccc(CC(=O)Nc2cc(N)ccc2O)cc1	–	–	–	15.6 (≈ 60.9 µM)	125 (≈ 488 µM)	250 (≈ 975 µM)	125 (≈ 488 µM)	–	–	250 (≈ 975 µM)	250 (≈ 975 µM)	31.2 (≈ 122 µM)
Nc1ccc(O)c(NC(=O)Cc2ccc(F)cc2)c1	–	–	–	15.6 (≈ 59.9 µM)	250 (≈ 961 µM)	250 (≈ 961 µM)	125 (≈ 480 µM)	–	–	250 (≈ 961 µM)	250 (≈ 961 µM)	62.5 (≈ 240 µM)
CC1(C)S[C@@H]2[C@H](NC(=O)[C@H](N)c3ccccc3)C(=O)N2[C@H]1C(=O)O.O.O.O [AMPICILLIN TRIHYDRATE]	8	1020	> 4100	16	–	500	–	4	> 4100	2	256	64
